Test results: paper PMC2908029 (Current radiopharmaceuticals, 2010)
Values joined by “and” are separate entries in the source; they are usually repeats but may differ in a detail not shown here. Equal values may be shown once.

Columns and labels:
[1] = molecular target: 5-HT1A receptors; conditions: cited from earlier work
[2] = Effect of cyclosporin A on rat plasma and brain levels of [18F]S14506; format: in vivo; conditions: 30 min after administration
[3] = Stability in sodium phosphate buffer; format: physicochemical; conditions: sodium phosphate buffer (0.15 M), room temperature, 2.5 h
[4] = test system: brain 5-HT1A receptors; assay: PET imaging of [18F]S14506 in monkey; format: in vivo, rhesus monkey; conditions: absence of radioactivity accumulation in skull
[5] = Ex vivo biodistribution and radiometabolite composition of [18F]S14506 in rat; parameters: species or system Sprague-Dawley rat
[6] = Distribution between blood components; format: in vitro ADME; conditions: rat, without hematocrit correction
How it was run: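 [18F]-labelled test compound (0.8 μCi) added to heparinized rat whole blood (from cardiac puncture) in duplicate tubes and incubated at room temperature for 27 min. Blood centrifuged at 1800 × g for 3 min, plasma separated, and all fractions γ-counted. Percent radioactivity in plasma and in cells reported without hematocrit correction.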

[7] = Plasma protein binding; format: in vitro ADME; conditions: rat plasma
[8] = test system: brain 5-HT1A receptors; assay: PET imaging of [11C]S14506 in monkey; format: in vivo, rhesus monkey
[9] = molecular target: T1, brain 5-HT1A receptors (Rattus norvegicus, UniProt P19327); assay: PET imaging of [11C]S14506 in rat; format: in vivo, Sprague-Dawley rat; conditions: i.v.
T1 sequence (P19327 1-422): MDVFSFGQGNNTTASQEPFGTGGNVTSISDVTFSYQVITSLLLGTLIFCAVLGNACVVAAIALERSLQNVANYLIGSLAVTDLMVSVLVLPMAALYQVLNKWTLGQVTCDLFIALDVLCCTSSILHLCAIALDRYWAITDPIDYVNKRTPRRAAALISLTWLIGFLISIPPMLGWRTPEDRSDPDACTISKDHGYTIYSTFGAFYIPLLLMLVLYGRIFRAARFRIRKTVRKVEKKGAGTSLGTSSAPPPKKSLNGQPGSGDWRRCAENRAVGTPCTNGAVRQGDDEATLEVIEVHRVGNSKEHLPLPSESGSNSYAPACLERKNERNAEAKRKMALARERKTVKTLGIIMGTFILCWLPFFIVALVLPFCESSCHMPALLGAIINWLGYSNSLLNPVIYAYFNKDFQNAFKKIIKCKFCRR

[10] = Stability in whole blood; format: in vitro ADME; conditions: rat whole blood in vitro, 125 min, room temperature
[11] = Emergence of radiometabolites in monkey plasma; format: in vivo, rhesus monkey; conditions: over the PET study
[12] = test system: human 5-HT1A receptors; conditions: recombinant Chinese hamster ovary cells, room temperature; cited from earlier work

WAY-100635
Kd ([1]; read-out: Kd, 5-HT1A receptor affinity): 0.1 nM

COc1ccc2cccc(N3CCN(CCNC(=O)c4ccc([18F])cc4)CC3)c2c1 [[^18F]S14506]
[18F]S14506 concentration (%SUV), Remainder of brain ([2]; Control): 141 %SUV | [18F]S14506 concentration (%SUV), Remainder of brain ([2]; Cyclosporin A treated (50 mg/kg, i.v.)): 211 %SUV | stability to incubation in buffer [3]: stable | radiodefluorination [4]: not radiodefluorinated | Composition (%) of radioactivity, Cerebellum ([5]; 30 min after administration of [18F]S14506, n = 1 rat): 93.9% | Composition (%) of radioactivity, Remainder of brain ([5]; 30 min after administration of [18F]S14506, n = 2 rats): 97.2 ± 0.20% | Composition (%) of radioactivity, Plasma ([5]; 30 min after administration of [18F]S14506, n = 3 rats (mean ± SD)): 38.6 ± 0.17% | whole blood distribution to cellular components [6]: 25.8% | whole blood distribution to plasma [6]: 74.2% | free in plasma (plasma protein binding) [7]: 0.61%

[11CH3]Oc1ccc2cccc(N3CCN(CCNC(=O)c4ccc(F)cc4)CC3)c2c1 [[^11C]S14506]
peak brain radioactivity ([8]; monkey pre-treated with tariquidar 4 mg/kg, i.v., 30 min before): 240 % SUV and ~ 240 % SUV | peak whole brain radioactivity ([8]; monkey, baseline, i.v., at 7 min): ~ 170 % SUV | peak whole brain radioactivity ([9]; rat pre-treated with cyclosporin A 25 mg/kg): ~ 310 % SUV | peak whole brain radioactivity ([9]; rat pre-treated with cyclosporin A 50 mg/kg): ~ 350 % SUV | peak whole brain radioactivity ([9]; rat, baseline, at 2 min): 210 % SUV and ~ 210 % SUV | whole blood distribution to cellular components [6]: 40.9% | whole blood distribution to plasma [6]: 59.1% | unchanged radioligand after incubation with whole blood [10]: > 99.5% | free in plasma (plasma protein binding) [7]: 0.52% | maximal share of the second (minor) radiometabolite in plasma radioactivity [11]: ≤ 3.1%

COc1ccc2cccc(N3CCN(CCNC(=O)c4ccc(F)cc4)CC3)c2c1 [S14506, 1-[2-(4-fluorobenzoylamino)ethyl]-4-(7-methoxynaphthyl)piperazine, reference compound]
time required for a 50% decrease in cerebellar radioactivity ([8]; monkey, cerebellar time-activity curves (non-specific binding)): > 32 min | off rate from human 5-HT1A receptors [12]: 0.029 min⁻¹

COc1ccccc1N1CCN(CCCCn2ncc(=O)n(C)c2=O)CC1 [[^11C]CUMI-101, [O-methyl-^11C]2-(4-(4-(2-methoxyphenyl)piperazin-1-yl)butyl)-4-methyl-1,2,4-triazine-3,5(2H,4H)dione]
Ki ([1]; read-out: Ki, 5-HT1A receptor affinity): 0.15 nM
